Screens from PubChem.
Diaphorase inh: diaphorase inhibition or chemical oxidation counter-screen. inhibition, % at 20 µM. diaphorase resazurin-to-resorufin fluorescence, NADH, 16 min; bacterial (C. kluyveri) enzyme, not human. 190,000 compounds, 0.69% hits. AID 1217;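 active means primary screen inhibition at 20 µM above a set limit, cut at about 50% in these data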;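 further: plate controls were DMSO with full reaction for no effect and wells lacking NADH for full effect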
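material = Clostridium kluyveri diaphorase enzyme | amount = 0.14 U/mL diaphorase, enzyme working solution | schedule = incubation 16 min, room temperature | detection = fluorescence of resorufin formed from resazurin, Ex 544/Em 590 nm | benchmarks = positive control minus NADH, DMSO neutral control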
PfGluPho inh: PfG6PD (Plasmodium falciparum) enzyme inhibition; PfGluPho enzyme, NADPH resazurin-diaphorase fluorescence; inhibition, % at 20 µM; 350,000 compounds, 0.78% hits; AID 504690;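 active means inhibition reaching at least a set limit at 20 µM in the primary screen, cut at about 59% in these data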;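 further: 0% = DMSO wells with substrate and 100% = DMSO wells lacking glucose-6-phosphate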
HKDC1 inhibitor: inhibitors of human hexokinase HKDC1 | 340,000 compounds, 0.16% hits | inhibition, % at 20 µM | recombinant HKDC1, G6PDH/diaphorase resazurin coupled fluorescence;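 active means inhibition above about 35% when tested at 20 µM, limit read from the data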;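 further: plate controls were DMSO wells with enzyme for no effect and DMSO wells lacking enzyme for full effect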
Target sequence (Q2TB90 whole entry, looked up): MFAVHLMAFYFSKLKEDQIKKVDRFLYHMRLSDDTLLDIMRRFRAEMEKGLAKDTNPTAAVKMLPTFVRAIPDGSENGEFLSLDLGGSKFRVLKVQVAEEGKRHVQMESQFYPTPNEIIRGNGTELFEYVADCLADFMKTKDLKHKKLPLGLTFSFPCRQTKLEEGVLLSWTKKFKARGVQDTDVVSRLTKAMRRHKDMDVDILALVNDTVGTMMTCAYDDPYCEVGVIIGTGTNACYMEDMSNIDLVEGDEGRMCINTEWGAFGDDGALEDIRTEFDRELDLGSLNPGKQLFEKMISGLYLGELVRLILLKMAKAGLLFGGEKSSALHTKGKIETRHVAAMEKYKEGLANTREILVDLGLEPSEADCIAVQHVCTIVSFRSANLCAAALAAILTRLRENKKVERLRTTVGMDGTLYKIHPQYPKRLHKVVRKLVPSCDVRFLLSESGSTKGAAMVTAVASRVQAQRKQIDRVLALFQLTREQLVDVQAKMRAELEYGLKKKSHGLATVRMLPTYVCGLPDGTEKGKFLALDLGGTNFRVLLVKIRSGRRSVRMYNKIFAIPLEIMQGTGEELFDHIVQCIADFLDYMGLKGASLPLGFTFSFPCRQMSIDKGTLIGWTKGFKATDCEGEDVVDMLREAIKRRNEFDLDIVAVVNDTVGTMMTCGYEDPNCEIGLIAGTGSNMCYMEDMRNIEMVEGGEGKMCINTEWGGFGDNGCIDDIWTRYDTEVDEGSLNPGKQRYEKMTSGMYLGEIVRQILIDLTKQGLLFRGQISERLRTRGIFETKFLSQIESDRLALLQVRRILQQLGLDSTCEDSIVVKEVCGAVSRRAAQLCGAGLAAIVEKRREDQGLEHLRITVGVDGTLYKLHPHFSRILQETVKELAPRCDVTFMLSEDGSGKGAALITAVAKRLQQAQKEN
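Material: recombinant HKDC1 hexokinase; Amount: HKDC1 at 5 µg/mL; Medium: Tris pH 8.0 buffer with MgCl2, Tween-20, BSA, BME; Schedule: 90 min reaction incubation at room temperature, dark; Technique: coupled resazurin fluorescence, excitation 525 nm, emission 613 nm.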
G6PDH CS: inhibits Leuconostoc G6PDH, flagging false hits in G6PDH-based assays; AID 1020; 200,000 compounds, 0.12% hits; inhibition, % at 5 µM; Purified L. mesenteroides G6PDH, diaphorase/resazurin coupled fluorescence, 45 min; in the data active means inhibition above about 50%
* marks the source's active call; other numbers are inactive results; nt = not tested or not shown. A selection: hits, their analogues and other compounds. The true share with any hit is near 1.3%.

SMILES | Diaphorase inh | PfGluPho inh | HKDC1 inhibitor | G6PDH CS
COc1cccc2sc(=NC(=O)CS(=O)(=O)c3ccc(Cl)cc3)n(C)c12 | nt | 2 | 31 | nt
O=c1c2c(nc3n1CCS3)c1cc(F)ccc1n2Cc1cc(=O)n2cc(Cl)ccc2n1 | nt | 62* | 7 | nt
COc1ccc(N2CC(C(=O)N/N=C/c3cc([N+](=O)[O-])ccc3O)CC2=O)cc1 (configuration not stated) | 55* | -43 | -7 | -6
CC(=O)c1cc(O)c2ccccc2c1O | nt | 48 | 44* | nt
Cc1ccc(NC(=O)C(C)OC(=O)CCNS(=O)(=O)c2ccc(C)cc2)cc1 (configuration not stated) | 14 | -12 | -10 | 9
Cc1ccc(-c2cc(C(=O)NN3CCOCC3)c3cc(Br)ccc3n2)o1 | 23 | 26 | -2 | 7
O=c1[nH]c(/C=C2\C=Nc3ccccc32)c(O)n1Cc1ccccc1F | 69* | 14 | 1 | 6
CC(C)n1c(=O)[nH]c2ccccc21 | 15 | 11 | -5 | -6
COc1ccc(NC(=O)C[C@H]2C(=O)N(c3ccc(OC)cc3)C[C@@H]2C)cc1 | nt | -6 | nt | nt
Cn1c2ccccc2c(=O)c2ccc(C#Cc3ccc(N)cc3)cc21 | nt | 5 | 2 | nt
O=C(CCCCC(=O)Nc1ccccc1Cl)Nc1ccccc1Cl | nt | -5 | 3 | nt
O=C(Cc1ccc(NC(=O)C2CCN(C(=O)C3CC3)CC2)cc1)Nc1ccc(C(=O)N2CCOCC2)cc1 | nt | -4 | 2 | nt
CCOc1ccc(-n2c(=S)sc3c(=O)[nH]c(SCC(=O)C(C)(C)C)nc32)cc1 | 68* | 6 | 1 | 1
COc1cc(CNc2ccc3c(c2)CCC3)cc(OC)c1O | 56* | 13 | 5 | -42
COc1ccc(N2CCCC2=O)cc1S(=O)(=O)N1CCOCC1 | nt | -6 | nt | nt
COc1cccc2c(SCC(=O)N/N=C/c3ccc(O)c(O)c3)cc(C)nc12 | 54* | 20 | 0 | 10
O=[N+]([O-])c1ccc2nc(-c3ccccc3[N+](=O)[O-])[nH]c2c1 | 21 | 14 | -2 | -2
CCOC(=O)c1sc(NC(=O)CSc2n[nH]c(-c3ccccc3)n2)c(C#N)c1C | 27 | 62* | -2 | -30
O=C(CN1C(=O)NC2(CCCCCCC2)C1=O)Nc1ccc(Cl)cc1 | nt | 4 | 1 | nt
CC(=O)NC12CC3CC(C1)CC(C(=O)Nc1nc4ccc(F)cc4s1)(C3)C2 | nt | 21 | 0 | nt
Cc1ccc(NC(=O)CCC(=O)N/N=C/c2ccccc2O)cc1 | nt | -21 | -6 | nt
CCOC(=O)C1=C(C)N=C2c3ccccc3C(=O)C2C1c1ccc(Cl)cc1 (configuration not stated) | 11 | 12 | 13 | 3
O=c1[nH]sc2ccccc12 | -12 | 65* | -5 | 2
O=C(NC(=S)NC(CO)Cc1ccccc1)c1ccc(F)cc1 (configuration not stated) | nt | 7 | -2 | nt
CC(=O)c1ccc(NC(=O)c2ccc3nc(-c4ccco4)c(-c4ccco4)nc3c2)cc1 | 55* | 78* | 41* | 22
SMILES | Diaphorase inh | PfGluPho inh | HKDC1 inhibitor | G6PDH CS
Nc1c(C(=O)NC2CCCC2)c2nc3ccccc3nc2n1N | 50* | 39 | 8 | 2
COc1ccc(CNC[C@H]2O[C@@H](n3cnc4c(N)ncnc43)[C@H](O)[C@@H]2O)cc1OC | nt | -23 | 7 | nt
Cc1ccc(N=Cc2cccc(O)c2O)c(C)c1 | 67* | nt | nt | 54*
Cc1ccc(CNC(=O)c2ccc3c(=O)[nH]c4c(C(=O)NCC5CCCO5)sc(=S)n4c3c2)cc1 (configuration not stated) | 79* | -4 | 23 | 5
CCNc1nc(NCC)nc(N/N=C/c2ccc(O)c(O)c2)n1 | 61* | -2 | -4 | 19
Cc1ccc(CNC(=O)c2ccc([N+](=O)[O-])o2)cc1 | 6 | 15 | 5 | 8
CCOC(=O)c1ccc(-n2c(=S)sc3c(=O)[nH]c(C)nc32)cc1 | 16 | 66* | -12 | -15
Cc1ccc(Cc2c(-c3ccc(C#N)cc3)nc3ccc(Br)cn23)cc1 | nt | 15 | nt | nt
O=C(NCC(c1ccco1)N1CCCC1)c1cccc(S(=O)(=O)Nc2ccc(F)cc2)c1 (configuration not stated) | nt | -5 | 3 | nt
O=c1c2c3nc4ccccc4nc3n(-c3ccc4c(c3)OCCO4)c2ncn1C1CCCC1 | 26 | 5 | 48* | 5
CCCCC1=CC2=C(c3ccco3)C(=O)C(C)(OC(=O)c3ccc(OC)cc3)C(=O)C2=CN1c1ccc(OC)cc1 (configuration not stated) | nt | 19 | 13 | nt
CC(C)CN=Cc1c(O)c([N+](=O)[O-])cc2oc3c(c12)CCCC3 | 56* | 9 | 9 | -6
CCc1ccc2[nH]c(=O)c(C(c3nnnn3CCOC)N3CCN(c4ccc(F)cc4)CC3)cc2c1 (configuration not stated) | 24 | 8 | 2 | 5
C=CCn1c(SCC(=O)N2N=C(c3ccco3)CC2c2ccco2)nnc1-c1ccncc1 (configuration not stated) | 74* | -3 | -8 | 6
CCOC(=O)CSc1nc2c(sc(=S)n2-c2ccccc2)c(=O)n1-c1ccc(OC)cc1OC | nt | 65* | -3 | nt
NC(=O)c1sc2nc3c(c(-c4ccco4)c2c1N)CCC3 | 81* | 9 | 4 | -4
c1ccc(CN=C2NN=C(c3ccccc3)CS2)cc1 | 5 | 15 | -14 | 8
CCc1ccc(N2C(=O)Cc3c2nc(N)c(C#N)c3N)cc1 | 36 | 16 | 4 | -1
CCOC(=O)c1c(NC(=O)CSc2nnc(C)s2)sc2c1CCCCC2 | 21 | -5 | 4 | 9
CC(=O)NC(Cc1c[nH]c2ccccc12)C(=O)OCC(=O)N1CCN(S(=O)(=O)c2ccc(Cl)cc2)CC1 (configuration not stated) | nt | 12 | -2 | nt
O=c1ccc2cc(O)c(O)cc2o1 | 61* | -23 | -1 | 45
Cc1cc(/C=C\c2ccc3cc(N(C)C)ccc3[n+]2C)c(C)n1-c1ccccc1 | nt | 14 | 37* | nt
C[C@H](CO)N1C[C@H](C)[C@@H](CN(C)S(=O)(=O)c2cn(C)cn2)Oc2ccc(NC(=O)C3CCCCC3)cc2C1=O | nt | -3 | -8 | nt
C[C@@H]1CN([C@H](C)CO)S(=O)(=O)c2ccc(Br)cc2O[C@H]1CN(C)C(=O)Nc1ccccc1 | nt | 9 | nt | nt
O=C(COc1ccc(Cl)cc1)Nc1cc2c3c(c1)CC(=O)N3CCC2 | nt | -6 | 0 | nt
CCC1CCc2c(sc(NC(=O)c3ccco3)c2C(N)=O)C1 (configuration not stated) | 24 | 8 | 5 | 2
COc1ccc(-n2c(NC(=O)c3ccco3)c(C#N)c3nc4ccccc4nc32)cc1 | 70* | 15 | 13 | 42
COc1cc(C(=O)ON=C2C(C)=CC(=O)C=C2C)cc(OC)c1OC | 76* | 50 | -1 | 2
CCC(C)n1c(=S)[nH]c2c(sc3ccc([N+](=O)[O-])cc32)c1=O (configuration not stated) | 62* | -2 | -1 | -8
